# Measurements: ChEMBL document CHEMBL2202955, “Identification of Potent, Selective, Cell-Active Inhibitors of the Histone Lysine Methyltransferase EZH2” (ACS Med Chem Lett, 2012)
# pIC50, pKi: −log10 of the molar value.
# Columns and labels:
# [1] = molecular target: Histone-lysine N-methyltransferase EZH2 (Homo sapiens, UniProt Q15910); assay: Inhibition of EZH2-mediated nuclear H3K27 methylation in human HCC1806 cells after 72 hrs by immunofluorescence analysis; type: cell-based
# Procedure, shortened: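 HCC1806 breast cancer cells were exposed to compound for 72 h. Nuclear H3K27me3 was quantified by an immunofluorescence imaging assay and normalized to total H3. Values are the mean of at least three independent replicates.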
# [2] = molecular target: EZH2/SUZ12/EED/RBBP7/RBBP4; assay: Inhibition of PRC2 complex of FLAG-EZH2, EED, SUZ12, AEBP2 and RbAp48 using histone H3 peptide (21 to 44) as substrate and [3H]SAM after 30 mins; type: protein-complex assay; settings: read-out: Ki(app)
# Sequence of Histone-lysine N-methyltransferase EZH2 (Q15910 whole entry): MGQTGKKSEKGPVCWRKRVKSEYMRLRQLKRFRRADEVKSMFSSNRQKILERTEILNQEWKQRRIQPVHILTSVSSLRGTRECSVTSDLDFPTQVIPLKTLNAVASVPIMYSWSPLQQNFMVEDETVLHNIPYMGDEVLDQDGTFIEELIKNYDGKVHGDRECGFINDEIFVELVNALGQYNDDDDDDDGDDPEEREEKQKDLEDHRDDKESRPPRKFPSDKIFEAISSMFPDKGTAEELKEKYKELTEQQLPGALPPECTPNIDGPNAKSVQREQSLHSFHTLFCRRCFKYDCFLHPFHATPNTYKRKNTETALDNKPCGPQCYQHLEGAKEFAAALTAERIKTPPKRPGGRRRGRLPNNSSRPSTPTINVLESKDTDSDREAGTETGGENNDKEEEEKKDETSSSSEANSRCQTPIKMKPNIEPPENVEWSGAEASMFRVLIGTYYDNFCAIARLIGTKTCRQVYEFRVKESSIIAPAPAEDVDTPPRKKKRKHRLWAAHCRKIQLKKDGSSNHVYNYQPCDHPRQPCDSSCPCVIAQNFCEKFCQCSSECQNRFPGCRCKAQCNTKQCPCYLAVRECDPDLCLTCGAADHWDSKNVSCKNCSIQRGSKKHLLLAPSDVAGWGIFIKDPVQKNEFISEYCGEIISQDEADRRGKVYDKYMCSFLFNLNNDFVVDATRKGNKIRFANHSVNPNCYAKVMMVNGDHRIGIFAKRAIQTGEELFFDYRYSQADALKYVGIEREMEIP
structure (smiles),measurement,setting,value
Cc1cc(C)c(CNC(=O)c2cc(-c3ccnc(N4CCN(C)CC4)c3)cc3c2cnn3C(C)C)c(=O)[nH]1,pIC50,[1],5.70
same,pKi,[2],7.85
Cc1cc(C)c(CNC(=O)c2cc(C3CC3)cc3c2cnn3C(C)C)c(=O)[nH]1,pIC50,[1],5.60
same,pKi,[2],7.13
